We go through ten compounds from PubChem BioAssay AID652011 (Sanford-Burnham Center for Chemical Genomics, 2013).

The structures appear in SMILES notation.

Hypoxia-inducible factor 1-alpha (Homo sapiens), sequence (Q16665 whole entry, looked up): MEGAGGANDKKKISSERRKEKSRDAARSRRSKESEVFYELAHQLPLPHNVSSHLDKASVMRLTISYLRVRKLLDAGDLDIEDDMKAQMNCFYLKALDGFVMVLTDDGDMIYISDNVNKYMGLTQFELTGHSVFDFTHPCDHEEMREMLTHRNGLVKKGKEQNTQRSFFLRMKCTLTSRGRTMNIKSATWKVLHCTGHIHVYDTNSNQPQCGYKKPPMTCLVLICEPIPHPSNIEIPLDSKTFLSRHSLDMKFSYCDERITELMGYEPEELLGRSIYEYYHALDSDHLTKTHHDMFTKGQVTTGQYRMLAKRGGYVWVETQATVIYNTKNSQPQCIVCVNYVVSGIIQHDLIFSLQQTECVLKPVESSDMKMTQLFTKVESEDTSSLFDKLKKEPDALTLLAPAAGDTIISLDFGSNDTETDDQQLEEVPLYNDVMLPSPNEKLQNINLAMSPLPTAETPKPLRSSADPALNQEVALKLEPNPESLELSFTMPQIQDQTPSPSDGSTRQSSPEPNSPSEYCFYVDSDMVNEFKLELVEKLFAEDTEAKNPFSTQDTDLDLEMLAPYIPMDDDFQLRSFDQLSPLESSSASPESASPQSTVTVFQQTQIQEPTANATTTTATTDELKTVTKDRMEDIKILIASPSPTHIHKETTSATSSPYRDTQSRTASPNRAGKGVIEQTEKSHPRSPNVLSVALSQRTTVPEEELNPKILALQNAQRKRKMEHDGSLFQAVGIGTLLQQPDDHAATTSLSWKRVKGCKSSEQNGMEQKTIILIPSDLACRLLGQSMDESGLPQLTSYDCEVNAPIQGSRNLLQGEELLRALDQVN

This test deals with Hypoxia-inducible factor 1-alpha (Homo sapiens) (UniProt Q16665). Put plainly: HIF reporter inhibition across pancreatic and renal lines – cell-based, luminescence, MIAPaCa-2, 786-0, panel, SAR follow-up (AID 652011). To be noted: MIAPaCa-2/PANC HIF reporter, luciferase luminescence, desferoxamine, overnight, HIF1a, run 1; at 99 µM (top of the series). A digest of the protocol:
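Detection: luminescence, One-Glo; Reagent: desferoxamine; Incubation: overnight seeding and compound exposure, 37 °C, 5% CO2, 10-min detection.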
One may read the inhibition as the drop in the measured response relative to a control, in per cent. With `CCNC(=O)CCc1nc(-c2cccc(OC)c2)no1`, the inhibition is -42.1%.

Take `CC(C)c1ccc(-c2noc(CCC(=O)NC(C)(C)C)n2)cc1`: the inhibition was -0.968%.

For the compound `CCNC(=O)CCc1nc(-c2ccccc2C)no1`, the inhibition is -25.2%.

Take `CC(C)NC(=O)CCc1nc(-c2ccc(C(C)(C)C)cc2)no1`: the inhibition worked out at 17.3%.

In the case of `O=C(CCc1nc(-c2ccccc2)no1)NC1CC1`, the inhibition was -33.5%.

Take `CCOc1ccc(-c2noc(CCC(=O)NC)n2)cc1`: the inhibition was -41.9%.

For the compound `CCCCc1ccc(-c2noc(CCC(=O)NC(C)CC)n2)cc1` (stereo not given), the inhibition worked out at 29.2%.

Turning to `COC(=O)CCc1nc(-c2ccc(C(C)(C)C)cc2)no1`, the inhibition worked out at 92.2%.

As to `CC(C)(C)c1ccc(-c2noc(CCC(=O)O)n2)cc1`, the inhibition turned out to be 94.7%.

Regarding `CC(C)(C)c1ccc(-c2noc(CCC(=O)NC3CC3)n2)cc1`, the inhibition was -50.8%.
